In ChEMBL document CHEMBL1821659, “N-Benzyl-3-sulfonamidopyrrolidines are a New Class of Bacterial DNA Gyrase Inhibitors” (ACS Med Chem Lett, 2011):
pIC50: −log10 of the molar value. ≈ marks a conversion by molar mass, not a printed value. Calls of active or inactive are those of the source. No cut-off for these calls is given here.

Legend:
Escherichia coli [1] = test: Antimicrobial activity against Escherichia coli BW25113 after 14 hrs by microdilution method in presence of efflux pump inhibitor 60 uM MC-207,110; format: functional; conditions: BW25113, 14 h
Pseudomonas aeruginosa [2] = test: Antimicrobial activity against Pseudomonas aeruginosa K after 16 hrs by microdilution method in presence of efflux pump inhibitor 60 uM MC-207,110; format: functional
Salmonella enterica [3] = test: Antimicrobial activity against Salmonella enterica ATCC 19585 after 14 hrs by microdilution method in presence of efflux pump inhibitor 60 uM MC-207,110; format: functional; conditions: ATCC 19585, 14 h
Streptococcus pneumoniae [4] = test: Antimicrobial activity against Streptococcus pneumoniae ATCC 10813 after 24 hrs by microdilution method; format: functional; conditions: ATCC 10813, 24 h
Escherichia coli [5] = test: Antimicrobial activity against Escherichia coli BW25113 delta tolC after 14 hrs by macrodilution method; format: functional
Outline: (§1)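 MIC determined in the E. coli BW25113 ΔtolC drug-pump knockout, which lacks a functional AcrAB-TolC multidrug efflux pump. The pump inhibitor was applied only to the wild-type strains.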

Escherichia coli [6] = test: Antimicrobial activity against Escherichia coli BW25113 after 14 hrs by macrodilution method in presence of efflux pump inhibitor 60 uM MC-207,110; format: functional; conditions: BW25113, 14 h
Outline: (§2)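 Run on wild-type strains, with 60 μM of the efflux pump inhibitor MC-207,110 added to potentiate compound activity.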

Pseudomonas aeruginosa [7] = test: Antimicrobial activity against Pseudomonas aeruginosa K after 16 hrs by macrodilution method in presence of efflux pump inhibitor 60 uM MC-207,110; format: functional; outline: as §2
Salmonella enterica [8] = test: Antimicrobial activity against Salmonella enterica ATCC 19585 after 14 hrs by macrodilution method in presence of efflux pump inhibitor 60 uM MC-207,110; format: functional; conditions: ATCC 19585, 14 h; outline: as §2
Staphylococcus aureus [9] = test: Antimicrobial activity against Staphylococcus aureus FRI 100 after 14 hrs by macrodilution method; format: functional; conditions: FRI 100, 14 h
Streptococcus pneumoniae [10] = test: Antimicrobial activity against Streptococcus pneumoniae ATCC 10813 after 24 hrs by macrodilution method; format: functional; conditions: ATCC 10813, 24 h
Enterococcus faecalis [11] = test: Antimicrobial activity against Enterococcus faecalis 1131 after 14 hrs by macrodilution method; format: functional; conditions: Enterococcus faecalis, 1131, 14 h
[12] = Inhibition of Escherichia coli DNA gyrase assessed as DNA supercoiling using pUC19 as substrate after 30 mins by agarose gel electrophoresis
Outline: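 Gel-based supercoiling assay on pUC19. Supercoiled, linear and relaxed pUC19 were run as marker lanes. Test compounds were applied at a range of μM concentrations.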

Escherichia coli [13] = test: Antimicrobial activity against Escherichia coli BW25113 delta tolC after 14 hrs by microdilution method; format: functional; outline: as §1
Staphylococcus aureus [14] = test: Antimicrobial activity against Staphylococcus aureus FRI 100 in presence of reserpine after 14 hrs; format: functional, organism-based
Enterococcus faecalis [15] = test: Antimicrobial activity against Enterococcus faecalis 1131 after 14 hrs; format: functional, organism-based
Enterococcus faecalis [16] = test: Antimicrobial activity against Enterococcus faecalis 1131 in presence of reserpine after 14 hrs; format: functional, organism-based
Nucleic Acid = test: Induction of DNA damage at Escherichia coli supercoiled pUC19 bound to DNA gyrase assessed as dsDNA breaks in the absence of ATP at =<3.3 mM after 1 hrs by agarose gel electrophoresis; format: nucleic-acid assay

| Structure (SMILES) | MIC (Escherichia coli [1]) | MIC (Pseudomonas aeruginosa [2]) | MIC (Salmonella enterica [3]) | MIC (Streptococcus pneumoniae [4]) | MIC (Escherichia coli [5]) | MIC (Escherichia coli [6]) | MIC (Pseudomonas aeruginosa [7]) | MIC (Salmonella enterica [8]) | MIC (Staphylococcus aureus [9]) | MIC (Streptococcus pneumoniae [10]) | MIC (Enterococcus faecalis [11]) | pIC50 [12] | MIC (Escherichia coli [13]) | Activity (Staphylococcus aureus [14]) | Activity (Enterococcus faecalis [15]) | Activity (Enterococcus faecalis [16]) | Activity (Nucleic Acid) |
| --- | --- | --- | --- | --- | --- | --- | --- | --- | --- | --- | --- | --- | --- | --- | --- | --- | --- |
| Cc1ccc(F)cc1S(=O)(=O)N[C@@H]1CCN(Cc2ccc(OC(C)C)cc2)C1 | 40 µM | 80 µM | 80 µM | 160 µM (≈ 65 µg/mL) | 10 µM (≈ 4.07 µg/mL) | 40 µM | 80 µM | 80 µM | > 160 µM | 160 µM (≈ 65 µg/mL) | > 160 µM | 5.48 |  |  |  |  |  |
| Cc1ccc(F)cc1S(=O)(=O)N[C@H]1CCN(Cc2ccc(OC(C)C)cc2)C1 |  |  |  |  | 140 µM (≈ 56.9 µg/mL) |  |  |  |  |  |  | 4.39 | 140 µM (≈ 56.9 µg/mL) |  |  |  |  |
| Cc1ccc(F)cc1S(=O)(=O)NC1CCN(Cc2ccc(OC(C)C)cc2)C1 (stereo not drawn) |  |  |  |  |  |  |  |  |  |  |  |  |  | inactive | inactive | inactive | inactive |
| Cc1ccc(F)cc1S(=O)(=O)NC1CCN(Cc2ccc(CC(C)C)cc2)C1 (stereo not drawn) [GYRAMIDE B] | 40 µM | 40 µM | 20 µM |  | 5 µM (≈ 2.02 µg/mL) | 40 µM | 40 µM | 20 µM | 80 µM (≈ 32.4 µg/mL) | 20 µM (≈ 8.09 µg/mL) | > 160 µM | 6.15 |  | inactive | inactive | inactive |  |
| Cc1ccc(F)cc1S(=O)(=O)NC1CCN(Cc2ccc(-c3ccccc3)cc2)C1 (stereo not drawn) [GYRAMIDE C] | 20 µM | 20 µM | 10 µM |  | 2.5 µM (≈ 1.06 µg/mL) | 20 µM | 20 µM | 10 µM | 20 µM (≈ 8.49 µg/mL) | 10 µM (≈ 4.25 µg/mL) | > 160 µM | 5.96 | 2.5 µM (≈ 1.06 µg/mL) | inactive | inactive | inactive |  |
